The values below come from ChEMBL document CHEMBL4665627 (Eur J Med Chem, 2019).

Assay type in all cases: functional
The subject of assay [1] is Escherichia coli. In words: Antibacterial activity against Escherichia coli ATCC 25922 assessed as inhibition of bacterial growth after 24 hrs by CLSI protocol based two fold serial dilution method. The method, boiled down:
(§1)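 Two-fold serial broth dilution in 96-well plates following CLSI; MIC (mM) taken as the lowest concentration giving complete growth inhibition; MIC values from three independent experiments.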

For assay [2], the system named is Escherichia coli. In words: Antibacterial activity against Escherichia coli assessed as inhibition of bacterial growth after 24 hrs by CLSI protocol based two fold serial dilution method. The method, boiled down: as §1
The test system of the next assay is Klebsiella pneumoniae. In words: Antibacterial activity against Klebsiella pneumoniae assessed as inhibition of bacterial growth after 24 hrs by CLSI protocol based two fold serial dilution method. The method, boiled down:
as §1

Another assay concerns Candida parapsilosis. In words: Antifungal activity against Candida parapsilosis ATCC 22019 assessed as inhibition of fungal growth after 24 hrs by CLSI protocol based two fold serial dilution method. To be noted: Lodderomyces parapsilosis. Summed up: as §1
The test system of assay [3] is Pseudomonas aeruginosa. In words: Antibacterial activity against Pseudomonas aeruginosa assessed as inhibition of bacterial growth after 24 hrs by CLSI protocol based two fold serial dilution method. Summed up:
as §1

For assay [4], the system named is Candida albicans. In words: Antifungal activity against Candida albicans assessed as inhibition of fungal growth after 24 hrs by CLSI protocol based two fold serial dilution method. The method, boiled down:
as §1

Assay [5] relates to Staphylococcus aureus. In words: Antibacterial activity against Staphylococcus aureus ATCC 29213 assessed as inhibition of bacterial growth after 24 hrs by CLSI protocol based two fold serial dilution method.
Assay [6] has as its system Staphylococcus aureus. Kind of assay: Antibacterial activity against Staphylococcus aureus assessed as inhibition of bacterial growth after 24 hrs by CLSI protocol based two fold serial dilution method. Summed up: as §1
The test system of the next assay is Acinetobacter baumannii. Kind of assay: Antibacterial activity against Acinetobacter baumannii assessed as inhibition of bacterial growth after 24 hrs by CLSI protocol based two fold serial dilution method. Summed up: as §1
A further assay concerns Aspergillus fumigatus. Kind of assay: Antifungal activity against Aspergillus fumigatus assessed as inhibition of fungal growth after 24 hrs by CLSI protocol based two fold serial dilution method. The method, boiled down: as §1
Another assay relates to Enterococcus faecalis. Kind of assay: Antibacterial activity against Enterococcus faecalis assessed as inhibition of bacterial growth after 24 hrs by CLSI protocol based two fold serial dilution method. The method, boiled down:
as §1

In assay [7] the test system is Staphylococcus aureus. In words: Antibacterial activity against Staphylococcus aureus ATCC 25923 assessed as inhibition of bacterial growth after 24 hrs by CLSI protocol based two fold serial dilution method. The method, boiled down:
as §1

Assay [8] concerns Pseudomonas aeruginosa. In words: Antibacterial activity against Pseudomonas aeruginosa ATCC 27853 assessed as inhibition of bacterial growth after 24 hrs by CLSI protocol based two fold serial dilution method. Summed up: as §1
The subject of another assay is Candida tropicalis. Kind of assay: Antifungal activity against Candida tropicalis assessed as inhibition of fungal growth after 24 hrs by CLSI protocol based two fold serial dilution method. Summed up:
as §1

The test system of assay [9] is Staphylococcus aureus. In words: Antibacterial activity against methicillin-resistant Staphylococcus aureus N315 assessed as inhibition of bacterial growth after 24 hrs by CLSI protocol based two fold serial dilution method.
In assay [10] the test system is Candida albicans. In words: Antifungal activity against Candida albicans ATCC 90023 assessed as inhibition of fungal growth after 24 hrs by CLSI protocol based two fold serial dilution method. Summed up:
as §1

In brackets after ≈: the same amount, converted by molar mass.

A word on the MIC: it is the lowest concentration found to suppress growth. As for `CCn1cc(-c2csc(N)n2)c(=O)c2cc(N3CCNCC3)c(Cl)cc21`, the minimal inhibitory concentration (MIC) in the assay with Escherichia coli [1] came to 164 µM (≈ 63.9 µg/mL); with Escherichia coli [2], 329 µM (≈ 128 µg/mL); with Klebsiella pneumoniae it was 164 µM (≈ 63.9 µg/mL); in the assay on Candida parapsilosis, 1320 µM (≈ 513 µg/mL); in the assay on Pseudomonas aeruginosa [3], 41 µM (≈ 16 µg/mL); with Candida albicans [4] it was 329 µM (≈ 128 µg/mL). Besides, the minimal inhibitory concentration (MIC) worked out at 329 µM (≈ 128 µg/mL) with Staphylococcus aureus [5]; 82 µM (≈ 32 µg/mL) with Staphylococcus aureus [6]; 1320 µM (≈ 513 µg/mL) with Acinetobacter baumannii; 164 µM (≈ 63.9 µg/mL) in the assay with Aspergillus fumigatus; 329 µM (≈ 128 µg/mL) with Enterococcus faecalis; 82 µM (≈ 32 µg/mL) with Staphylococcus aureus [7]. In addition, the MIC amounted to 658 µM (≈ 257 µg/mL) with Pseudomonas aeruginosa [8], 329 µM (≈ 128 µg/mL) in the assay with Candida tropicalis, 658 µM (≈ 257 µg/mL) with Staphylococcus aureus [9] and 164 µM (≈ 63.9 µg/mL) in the assay on Candida albicans [10].
Turning to `CCCCCCCCCCCCN1CCN(c2cc3c(cc2F)c(=O)c(-c2csc(N)n2)cn3CC)CC1`, the MIC in the assay on Escherichia coli [1] came to 946 µM (≈ 513 µg/mL); in the assay on Escherichia coli [2], 473 µM (≈ 256 µg/mL); in the assay with Klebsiella pneumoniae it was 946 µM (≈ 513 µg/mL); in the assay with Candida parapsilosis it was 473 µM (≈ 256 µg/mL); in the assay on Pseudomonas aeruginosa [3], 473 µM (≈ 256 µg/mL); with Candida albicans [4], 473 µM (≈ 256 µg/mL). Besides, the MIC in the assay with Staphylococcus aureus [5] came to 946 µM (≈ 513 µg/mL); in the assay with Staphylococcus aureus [6], 473 µM (≈ 256 µg/mL); in the assay on Acinetobacter baumannii, 473 µM (≈ 256 µg/mL); with Aspergillus fumigatus it was 473 µM (≈ 256 µg/mL); with Enterococcus faecalis, 946 µM (≈ 513 µg/mL); in the assay on Staphylococcus aureus [7] it was 946 µM (≈ 513 µg/mL). For the same compound, the MIC in the assay with Pseudomonas aeruginosa [8] is 473 µM (≈ 256 µg/mL); with Candida tropicalis it was 236 µM (≈ 128 µg/mL); in the assay on Staphylococcus aureus [9], 946 µM (≈ 513 µg/mL); in the assay on Candida albicans [10] it was 946 µM (≈ 513 µg/mL).
As to `CCn1cc(-c2csc(N)n2)c(=O)c2cc(F)c(N3CCN(CC(=O)N(C)C)CC3)cc21`, the MIC with Escherichia coli [1] is 70 µM (≈ 32.1 µg/mL); with Escherichia coli [2], 140 µM (≈ 64.2 µg/mL); in the assay with Klebsiella pneumoniae, 35 µM (≈ 16 µg/mL); in the assay with Candida parapsilosis it was 279 µM (≈ 128 µg/mL); in the assay with Pseudomonas aeruginosa [3] it was 279 µM (≈ 128 µg/mL); in the assay on Candida albicans [4], 70 µM (≈ 32.1 µg/mL). Also, the MIC amounted to 70 µM (≈ 32.1 µg/mL) with Staphylococcus aureus [5]; 35 µM (≈ 16 µg/mL) in the assay with Staphylococcus aureus [6]; 140 µM (≈ 64.2 µg/mL) with Acinetobacter baumannii; 70 µM (≈ 32.1 µg/mL) with Aspergillus fumigatus; 140 µM (≈ 64.2 µg/mL) in the assay on Enterococcus faecalis; 17 µM (≈ 7.8 µg/mL) in the assay with Staphylococcus aureus [7]. In addition, the minimum inhibitory concentration (MIC) with Pseudomonas aeruginosa [8] turned out to be 70 µM (≈ 32.1 µg/mL); in the assay on Candida tropicalis, 70 µM (≈ 32.1 µg/mL); in the assay with Staphylococcus aureus [9], 70 µM (≈ 32.1 µg/mL); in the assay on Candida albicans [10] it was 140 µM (≈ 64.2 µg/mL).
For `CCN1CCN(c2cc3c(cc2F)c(=O)c(-c2csc(N)n2)cn3CC)CC1`, the minimum inhibitory concentration (MIC) in the assay with Escherichia coli [1] came out at 160 µM (≈ 64.2 µg/mL); in the assay on Escherichia coli [2], 319 µM (≈ 128 µg/mL); in the assay on Klebsiella pneumoniae it was 160 µM (≈ 64.2 µg/mL); with Candida parapsilosis, 80 µM (≈ 32.1 µg/mL); in the assay with Pseudomonas aeruginosa [3], 319 µM (≈ 128 µg/mL); in the assay on Candida albicans [4], 319 µM (≈ 128 µg/mL). In addition, the MIC stood at 638 µM (≈ 256 µg/mL) in the assay on Staphylococcus aureus [5]; 319 µM (≈ 128 µg/mL) in the assay on Staphylococcus aureus [6]; 319 µM (≈ 128 µg/mL) with Acinetobacter baumannii; 160 µM (≈ 64.2 µg/mL) with Aspergillus fumigatus; 319 µM (≈ 128 µg/mL) in the assay on Enterococcus faecalis; 80 µM (≈ 32.1 µg/mL) in the assay with Staphylococcus aureus [7]. Moreover, the MIC stood at 160 µM (≈ 64.2 µg/mL) in the assay on Pseudomonas aeruginosa [8], 40 µM (≈ 16.1 µg/mL) in the assay on Candida tropicalis, 319 µM (≈ 128 µg/mL) in the assay on Staphylococcus aureus [9] and 319 µM (≈ 128 µg/mL) in the assay with Candida albicans [10].
With `CCn1cc(-c2csc(N)n2)c(=O)c2cc(N3CCN(c4cc5c(cc4F)c(=O)c(-c4csc(N)n4)cn5CC)CC3)c(Cl)cc21`, the MIC in the assay with Escherichia coli [1] stood at 757 µM (≈ 513 µg/mL); in the assay with Escherichia coli [2], 189 µM (≈ 128 µg/mL); with Klebsiella pneumoniae it was 379 µM (≈ 257 µg/mL); with Candida parapsilosis, 757 µM (≈ 513 µg/mL); in the assay with Pseudomonas aeruginosa [3], 757 µM (≈ 513 µg/mL); in the assay on Candida albicans [4], 757 µM (≈ 513 µg/mL). For the same compound, the MIC in the assay on Staphylococcus aureus [5] is 757 µM (≈ 513 µg/mL); in the assay with Staphylococcus aureus [6], 757 µM (≈ 513 µg/mL); with Acinetobacter baumannii it was 757 µM (≈ 513 µg/mL); in the assay on Aspergillus fumigatus, 189 µM (≈ 128 µg/mL); in the assay with Enterococcus faecalis, 757 µM (≈ 513 µg/mL); with Staphylococcus aureus [7] it was 757 µM (≈ 513 µg/mL). The MIC in the assay with Pseudomonas aeruginosa [8], in the assay with Candida tropicalis, in the assay on Staphylococcus aureus [9] and with Candida albicans [10] was 757 µM (≈ 513 µg/mL) in each case.
Turning to `CCOC(=O)CN1CCN(c2cc3c(cc2F)c(=O)c(-c2csc(N)n2)cn3CC)CC1`, the MIC with Escherichia coli [1] was 558 µM (≈ 256 µg/mL); in the assay with Escherichia coli [2], 279 µM (≈ 128 µg/mL); with Klebsiella pneumoniae it was 139 µM (≈ 63.9 µg/mL); in the assay with Candida parapsilosis, 279 µM (≈ 128 µg/mL); in the assay on Pseudomonas aeruginosa [3], 139 µM (≈ 63.9 µg/mL); in the assay with Candida albicans [4] it was 70 µM (≈ 32.2 µg/mL). Moreover, the MIC in the assay with Staphylococcus aureus [5] is 139 µM (≈ 63.9 µg/mL); in the assay on Staphylococcus aureus [6] it was 70 µM (≈ 32.2 µg/mL); in the assay on Acinetobacter baumannii, 35 µM (≈ 16.1 µg/mL); in the assay with Aspergillus fumigatus, 558 µM (≈ 256 µg/mL); in the assay with Enterococcus faecalis, 279 µM (≈ 128 µg/mL); in the assay on Staphylococcus aureus [7], 17 µM (≈ 7.81 µg/mL). Also, the MIC with Pseudomonas aeruginosa [8] was determined as 70 µM (≈ 32.2 µg/mL); in the assay on Candida tropicalis, 139 µM (≈ 63.9 µg/mL); with Staphylococcus aureus [9], 139 µM (≈ 63.9 µg/mL); in the assay with Candida albicans [10] it was 70 µM (≈ 32.2 µg/mL).
